According to ChEMBL document CHEMBL3593177, “Benzimidazole derivatives as potential dual inhibitors for PARP-1 and DHODH” (Bioorg Med Chem, 2015):

Columns and labels:
[1] = molecular target: T1, Dihydroorotate dehydrogenase (quinone), mitochondrial (Homo sapiens, UniProt Q02127); experiment: Inhibition of DHODH (unknown origin) using L-DHO, DUQ, DCIP as substrate at 10 uM preincubated for 30 mins followed by substrate addition measured after 20 mins by multilabel plate reader analysis relative to control
Summary of the method: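 Single-concentration screen at 10 µM. DHODH (25 ng) was preincubated with compound for 30 min at room temperature in 50 mM Tris-HCl, 150 mM KCl, 0.8% Triton, pH 8.0, with 1% DMSO final. The reaction was started with a substrate mix of 20 mM L-DHO, 2 mM DUQ and 2 mM DCIP (added-mix concentrations). DCIP reduction was followed as the drop in A610, read from 20 min, every 10 min for 1 h.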

[2] = molecular target: Poly [ADP-ribose] polymerase 1 (Homo sapiens, UniProt P09874); experiment: Inhibition of PARP-1 (unknown origin) assessed as incorporation of biotinylated poly (ADP-ribose) onto histone protein after 60 mins by TACS-Sapphire substarte-based colorimetric analysis
[3] = molecular target: T1, Dihydroorotate dehydrogenase (quinone), mitochondrial; experiment: Inhibition of human DHODH using L-DHO, DUQ, DCIP as substrate preincubated for 30 mins followed by substrate addition measured after 20 mins
[4] = molecular target: T1, Dihydroorotate dehydrogenase (quinone), mitochondrial; experiment: Inhibition of DHODH (unknown origin) using L-DHO, DUQ, DCIP as substrate preincubated for 30 mins followed by substrate addition measured after 20 mins by multilabel plate reader analysis
[5] = molecular target: T1, Dihydroorotate dehydrogenase (quinone), mitochondrial; experiment: Inhibition of DHODH (unknown origin) using L-DHO, DUQ, DCIP as substrate at 1 uM preincubated for 30 mins followed by substrate addition measured after 20 mins by multilabel plate reader analysis relative to control

T1 sequence (Q02127 whole entry): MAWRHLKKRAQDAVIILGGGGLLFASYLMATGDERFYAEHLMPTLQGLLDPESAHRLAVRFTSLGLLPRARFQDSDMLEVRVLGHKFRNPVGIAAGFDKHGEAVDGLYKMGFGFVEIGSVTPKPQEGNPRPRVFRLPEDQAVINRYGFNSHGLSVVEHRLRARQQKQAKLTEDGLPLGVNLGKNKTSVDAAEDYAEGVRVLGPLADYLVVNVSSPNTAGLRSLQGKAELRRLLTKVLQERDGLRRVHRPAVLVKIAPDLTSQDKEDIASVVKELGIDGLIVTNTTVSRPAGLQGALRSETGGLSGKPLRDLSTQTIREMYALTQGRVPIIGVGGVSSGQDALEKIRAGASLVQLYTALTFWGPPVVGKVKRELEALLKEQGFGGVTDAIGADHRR
Chain of Poly [ADP-ribose] polymerase 1 (P09874 whole entry): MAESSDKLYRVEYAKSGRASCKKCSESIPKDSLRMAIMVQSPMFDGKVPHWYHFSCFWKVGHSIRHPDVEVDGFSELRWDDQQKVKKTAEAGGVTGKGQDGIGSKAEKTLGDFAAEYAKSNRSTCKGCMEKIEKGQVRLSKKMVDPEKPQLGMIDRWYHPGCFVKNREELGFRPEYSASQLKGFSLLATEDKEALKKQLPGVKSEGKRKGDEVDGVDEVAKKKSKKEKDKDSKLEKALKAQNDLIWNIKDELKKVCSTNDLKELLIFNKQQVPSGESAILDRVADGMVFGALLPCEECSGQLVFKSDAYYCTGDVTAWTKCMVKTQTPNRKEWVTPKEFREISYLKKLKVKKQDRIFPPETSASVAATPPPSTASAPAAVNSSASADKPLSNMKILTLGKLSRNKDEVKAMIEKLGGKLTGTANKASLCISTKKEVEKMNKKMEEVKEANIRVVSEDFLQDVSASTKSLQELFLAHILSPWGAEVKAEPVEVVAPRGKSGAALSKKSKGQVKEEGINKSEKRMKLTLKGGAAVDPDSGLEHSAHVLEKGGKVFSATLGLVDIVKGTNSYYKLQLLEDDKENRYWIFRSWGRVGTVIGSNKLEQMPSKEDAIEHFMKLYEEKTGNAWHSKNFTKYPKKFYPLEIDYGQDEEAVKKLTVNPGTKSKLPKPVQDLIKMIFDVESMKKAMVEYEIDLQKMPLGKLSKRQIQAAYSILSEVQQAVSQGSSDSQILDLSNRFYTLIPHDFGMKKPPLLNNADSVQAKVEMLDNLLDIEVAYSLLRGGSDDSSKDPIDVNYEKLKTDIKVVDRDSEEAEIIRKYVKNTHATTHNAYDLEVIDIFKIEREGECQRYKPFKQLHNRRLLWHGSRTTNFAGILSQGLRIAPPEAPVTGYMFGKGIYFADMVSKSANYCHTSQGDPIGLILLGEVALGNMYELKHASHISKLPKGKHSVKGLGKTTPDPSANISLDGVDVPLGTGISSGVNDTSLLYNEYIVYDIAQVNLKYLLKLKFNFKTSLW

Row | SMILES | inhibition [1] [%] | IC50 [2] [nM] | other results
1 | Cc1cc(C(N)=O)c2nc(-c3ccc(C#N)cc3)[nH]c2c1 | < 15 | – | –
2 | O=C(O)c1cccc2[nH]c(-c3ccc(-c4ccccc4)cc3)nc12 | – | – | IC50 [3]: 750 nM
3 | NC(=O)c1cccc2[nH]c(-c3ccc(-c4ccc(OCCN5CCCCC5)cc4)cc3)nc12 | – | 720 | –
4 | NC(=O)c1cccc2[nH]c(-c3ccc(-c4ccc(C(=O)N5CCCC5)cc4)cc3)nc12 | – | 310 | –
5 | NC(=O)c1cccc2[nH]c(-c3ccc(-c4ccc(C(=O)N5CCCC5)nc4)cc3)nc12 | < 15 | 12 | –
6 | CC(=O)Nc1ccc(-c2ccc(-c3nc4c(C(=O)O)cc(C)cc4[nH]3)cc2)cc1 | – | – | IC50 [4]: 210 nM
7 | Cc1cc(C(N)=O)c2nc(-c3ccc(C(F)(F)F)cc3)[nH]c2c1 | < 15 | – | –
8 | NC(=O)c1cccc2[nH]c(-c3ccc(-c4ccc(N)nc4)cc3)nc12 | – | 32 | –
9 | NC(=O)c1cccc2[nH]c(-c3ccc(-c4cncc(CN5CCCC5)c4)cc3)nc12 | – | 61 | –
10 | COc1ccc(-c2nc3c(C(N)=O)cccc3[nH]2)cc1 | < 15 | – | –
11 | COc1ccc(-c2nc3c(C(N)=O)cc(C)cc3[nH]2)cc1 | < 15 | – | –
12 | CC(=O)Nc1ccccc1-c1ccc(-c2nc3c(C(N)=O)cccc3[nH]2)cc1 | – | 140 | –
13 | NC(=O)c1cccc2[nH]c(-c3ccc(-c4cncc(C(=O)N5CCCC5)c4)cc3)nc12 | – | 29 | –
14 | NC(=O)c1cccc2[nH]c(-c3ccc(C(F)(F)F)cc3)nc12 | < 15 | – | –
15 | CC(=O)Nc1cccc(COc2ccc(-c3ccc(-c4nc5c(C(=O)O)cc(C)cc5[nH]4)cc3)cc2)c1 | – | – | IC50 [4]: 28 nM
16 | CC(=O)Nc1ccc(COc2ccc(-c3ccc(-c4nc5c(C(=O)O)cc(C)cc5[nH]4)cc3)cc2)cc1 | – | – | IC50 [4]: 13 nM
17 | CC(=O)Nc1ccccc1COc1ccc(-c2ccc(-c3nc4c(C(=O)O)cc(C)cc4[nH]3)cc2)cc1 | – | 10600 | IC50 [4]: 300 nM
18 | NC(=O)c1cccc2[nH]c(-c3ccc(-c4ccccc4)cc3)nc12 | – | 710 | IC50 [4]: 9800 nM
19 | Cc1cc(C(N)=O)c2nc(-c3ccc(-c4ccccc4)cc3)[nH]c2c1 | – | – | IC50 [4]: 7800 nM
20 | NC(=O)c1cccc2[nH]c(-c3ccc(-c4ccc(OCCCN5CCCCC5)cc4)cc3)nc12 | < 15 | 2280 | –
21 | CC(=O)Nc1cccc(-c2ccc(-c3nc4c(C(=O)O)cc(C)cc4[nH]3)cc2)c1 | – | – | IC50 [4]: 1380 nM

Further lines, with some results ahead:

Row | inhibition [1] [%] | IC50 [2] [nM] | SMILES | other results
22 | – | 84 | NC(=O)c1cc(F)cc2[nH]c(-c3ccc(-c4ccc(NC(=O)C5CC5)cc4F)cc3F)nc12 | –
23 | – | 980 | COc1cc(-c2ccc(-c3nc4c(C(N)=O)cc(F)cc4[nH]3)c(F)c2)ccc1NC(=O)C1CC1 | –
24 | – | 49 | CC(=O)Nc1ccc(-c2ccc(-c3nc4c(C(N)=O)cccc4[nH]3)cc2)cn1 | –
25 | < 15 | – | Cc1cc(C(N)=O)c2nc(-c3ccc(-c4ccc(C(=O)N5CCCC5)cc4)cc3)[nH]c2c1 | –
26 | < 15 | 1720 | CCC(=O)Nc1ccc(-c2ccc(-c3nc4c(C(N)=O)cc(F)cc4[nH]3)cc2)cc1 | –
27 | – | 460 | CC(=O)Nc1cccc(-c2ccc(-c3nc4c(C(N)=O)cccc4[nH]3)cc2)c1 | inhibition [5]: 45%
28 | < 15 | 5960 | COc1cc(-c2ccc(-c3nc4c(C(N)=O)cc(F)cc4[nH]3)cc2)ccc1NC(=O)C1CC1 | –
29 | – | 1280 | NC(=O)c1cc(F)cc2[nH]c(-c3ccc(-c4cccc(NC(=O)C5CC5)c4)cc3F)nc12 | –
